Reference: ChEMBL document CHEMBL3994636, “New tools in nucleoside toolbox of tick-borne encephalitis virus reproduction inhibitors” (Bioorg Med Chem Lett, 2017)
The source made the active and inactive calls. The rule behind the calls is not given here.

Tests used:
[1] = system: Tick-borne encephalitis virus; experiment: Antiviral activity against […] Absettarov infected in PEK cells assessed as inhibition of viral reproduction at 50 uM preincubated with virus for 1 hr followed by addition to PEK cells measured after 1 hr by gentian violet staining based plaque reduction assay relative to control; type: functional
[2] = system: Tick-borne encephalitis virus; experiment: Antiviral activity against […] Absettarov infected in PEK cells assessed as inhibition of viral reproduction preincubated with virus for 1 hr followed by addition to PEK cells measured after 1 hr by gentian violet staining based plaque reduction assay; type: functional, cell-based
[3] = Cytotoxicity against PEK cells after 24 hrs; type: cell-based, Sus scrofa; conditions: pig
Procedure, shortened: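 PEK (porcine embryo kidney) cells were exposed to compound at 50 μM for 24 h and examined for cytotoxicity.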

[4] = Cytotoxicity against PEK cells after 7 days; type: cell-based, Sus scrofa; conditions: pig

Structure (SMILES) | inhibition [1] | EC50 [2] [µM] | inhibition at 50 µM [1] [%] | CC50 at 24 h [3] [µM] | CC50 at 168 h [4] [µM]
Cc1cn([C@@H]2O[C@H](CO)[C@@](C)(O)[C@H]2O)c(=O)[nH]c1=O | inactive | > 50 | – | – | –
C[C@@]1(O)[C@@H](CO)O[C@@H](n2ccc(=O)[nH]c2=O)[C@@H]1O | inactive | > 50 | – | – | –
OC[C@H]1O[C@@H](n2cnc3c(NCc4ccc5ccccc5c4)ncnc32)[C@H](O)[C@@H]1O | inactive | > 50 | – | – | –
C[n+]1cn([C@@H]2O[C@H](CO)[C@@H](O)[C@H]2O)c2nc(N)nc([O-])c21 | inactive | > 50 | – | – | –
CC(C)=CCC/C(C)=C\CNc1ncnc2c1ncn2[C@@H]1O[C@H](CO)[C@@H](O)[C@H]1O | inactive | > 50 | – | – | –
O=C(Nc1nc2c(ncn2[C@@H]2O[C@H](CO)[C@@H](O)[C@H]2O)c(=O)[nH]1)c1ccccc1 | inactive | > 50 | – | – | –
OC[C@H]1O[C@@H](n2cnc3c(NC/C=C/c4ccccc4)ncnc32)[C@H](O)[C@@H]1O | inactive | > 50 | – | – | –
OC[C@H]1O[C@@H](n2cnc3c(NC4CCCCC4)ncnc32)[C@H](O)[C@@H]1O | inactive | > 50 | – | – | –
CC(C)=CCNc1ncnc2c1ncn2[C@@H]1O[C@H](CO)[C@@H](O)[C@H]1O [RIBOPRINE] | inactive | > 50 | – | – | –
OC[C@H]1O[C@@H](n2cnc3c(NCc4ccc5ccc6cccc7ccc4c5c67)ncnc32)[C@H](O)[C@@H]1O | – | 6 | 50 | > 50 | 9
C[C@@]1(O)[C@@H](CO)O[C@@H](n2cnc3c(=O)[nH]c(N)nc32)[C@@H]1O | inactive | > 50 | – | – | –
OC[C@H]1O[C@@H](n2cnc3c(NCC#Cc4ccccc4)ncnc32)[C@H](O)[C@@H]1O | inactive | > 48 | – | – | –
O[C@@H]1[C@H](O)[C@@H](COC(c2ccccc2)(c2ccccc2)c2ccccc2)O[C@H]1n1cnc2c(NCc3ccccc3)ncnc21 | – | 2 | 50 | > 50 | 9
O=C(Nc1ccn(C2O[C@H](CO)[C@@H](O)[C@H]2O)c(=O)n1)c1ccccc1 (stereo partly specified) | inactive | > 50 | – | – | –
CC(C)=CCC/C(C)=C/CNc1ncnc2c1ncn2[C@@H]1O[C@H](CO)[C@@H](O)[C@H]1O | inactive | > 50 | – | – | –
OC/C=C\CNc1ncnc2c1ncn2[C@@H]1O[C@H](CO)[C@@H](O)[C@H]1O | inactive | > 50 | – | – | –

Structure (SMILES) | inhibition [1] | EC50 [2] [µM] | inhibition at 50 µM [1] [%] | CC50 at 24 h [3] [µM] | CC50 at 168 h [4] [µM]
OC[C@H]1O[C@@H](n2cnc3c(NCc4c5ccccc5cc5ccccc45)ncnc32)[C@H](O)[C@@H]1O | – | 15 | 50 | > 50 | > 50
Cn1cnc2c(ncn2[C@@H]2O[C@H](CO)[C@@H](O)[C@H]2O)c1=N | inactive | > 50 | – | – | –
C#CCNc1ncnc2c1ncn2[C@@H]1O[C@H](CO)[C@@H](O)[C@H]1O | inactive | > 50 | – | – | –
OC[C@H]1O[C@@H](n2cnc3c(NCc4ccco4)ncnc32)[C@H](O)[C@@H]1O [KINETIN RIBOSIDE] | inactive | > 50 | – | – | –
CC1(C)[C@H]2CC=C(CNc3ncnc4c3ncn4[C@@H]3O[C@H](CO)[C@@H](O)[C@H]3O)[C@@H]1C2 | inactive | > 50 | – | – | –
CC(C)[Si](OC[C@H]1O[C@@H](n2cnc3c(NCc4ccccc4)ncnc32)[C@H](O)[C@@H]1O)(C(C)C)C(C)C | – | 5 | 50 | > 50 | > 50
C=C(C)[C@@H]1CC=C(CNc2ncnc3c2ncn3[C@@H]2O[C@H](CO)[C@@H](O)[C@H]2O)CC1 | inactive | > 50 | – | – | –
OC[C@H]1O[C@@H](n2cnc3c(NCc4ccccc4)ncnc32)[C@H](O)[C@@H]1O [N6-BENZYLADENOSINE] | inactive | > 50 | – | > 50 | > 50
C=CCC#CCNc1ncnc2c1ncn2[C@@H]1O[C@H](CO)[C@@H](O)[C@H]1O | inactive | > 50 | – | – | –
C[C@@]1(O)[C@@H](CO)O[C@@H](n2ccc(N)nc2=O)[C@@H]1O | inactive | > 50 | – | – | –
OC[C@H]1O[C@@H](n2cnc3c(NC(c4ccccc4)(c4ccccc4)c4ccccc4)ncnc32)[C@H](O)[C@@H]1O | inactive | > 50 | – | – | –
CNc1ncnc2c1ncn2[C@@H]1O[C@H](CO)[C@@H](O)[C@H]1O | inactive | > 50 | – | – | –
c1ccc(CNc2ncnc3nc[nH]c23)cc1 [6-BENZYLAMINOPURINE] | – | – | – | > 50 | > 50
CC(C)C(=O)Nc1nc2c(ncn2[C@@H]2O[C@H](CO)[C@@H](O)[C@H]2O)c(=O)[nH]1 | inactive | > 50 | – | – | –
CC(C)(C)[Si](C)(C)OC[C@H]1O[C@@H](n2cnc3c(NCc4ccccc4)ncnc32)[C@H](O)[C@@H]1O | – | 20 | 50 | > 50 | > 50
c1ccc(CNc2ncnc3[nH]cnc23)cc1 [6-BENZYLAMINOPURINE] | inactive | > 50 | – | – | –
